Data: ChEMBL document CHEMBL4196172 (J Med Chem, 2018)
pIC50: −log10 of the molar value. Activity calls are given as the source filed them. The calls are words filed in the database; no cut-off is given here.

Key:
[1] = target: cGMP-specific 3',5'-cyclic phosphodiesterase (Homo sapiens, UniProt O76074); test: Inhibition of human PDE5A1 catalytic domain (535 to 860 residues) expressed in Escherichia coli BL21 using 3H-cGMP as substrate after 15 mins by liquid scintillation counting
Rattus norvegicus [2] = test: Anti-hypertensive activity in MCT-induced pulmonary hypertension Wistar rat model assessed as reduction in RVHI at 10 mg/kg, po administered for 3 weeks; type: functional, organism-based
In short: (§1)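 PAH was induced in rats by monocrotaline (MCT) injection and confirmed after 3 weeks against an untreated control group. Treated groups received oral dosing and were compared with the MCT model group. Read-outs were mean pulmonary artery pressure, right ventricle hypertrophy index, and small pulmonary artery wall thickness as % of external diameter. Data are mean ± S.E.M., n = 6-9/group.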

Rattus norvegicus [3] = test: Anti-hypertensive activity in MCT-induced pulmonary hypertension Wistar rat model assessed as reduction in wall thickness percentage at 10 mg/kg, po administered for 3 weeks; type: functional, organism-based; in short: as §1
Rattus norvegicus [4] = test: Anti-hypertensive activity in MCT-induced pulmonary hypertension Wistar rat model assessed as mean pulmonary artery pressure at 10 mg/kg, po administered for 3 weeks (reference value: 52.55 mmHg); type: functional; in short: as §1
Cytochrome P450 2C9 = Cytochrome P450 2C9 (Homo sapiens, UniProt P11712); test: Inhibition of CYP2C9 in human liver microsomes in presence of NADPH; type: ADME
Cytochrome P450 2C9, sequence (P11712 whole entry): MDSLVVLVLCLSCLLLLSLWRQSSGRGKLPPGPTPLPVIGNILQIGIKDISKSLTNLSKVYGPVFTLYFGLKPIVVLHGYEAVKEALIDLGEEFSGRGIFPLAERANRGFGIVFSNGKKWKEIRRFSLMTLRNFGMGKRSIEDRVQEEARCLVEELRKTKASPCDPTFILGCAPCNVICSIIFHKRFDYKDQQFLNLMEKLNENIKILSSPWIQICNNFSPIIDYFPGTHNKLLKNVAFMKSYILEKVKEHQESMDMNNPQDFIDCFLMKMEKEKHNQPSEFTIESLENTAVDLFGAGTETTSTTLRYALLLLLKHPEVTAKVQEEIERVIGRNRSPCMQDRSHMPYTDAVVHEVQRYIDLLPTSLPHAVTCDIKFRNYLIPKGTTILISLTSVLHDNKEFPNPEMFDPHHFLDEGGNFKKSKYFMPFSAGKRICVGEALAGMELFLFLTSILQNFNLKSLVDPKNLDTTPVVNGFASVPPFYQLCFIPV

Rattus norvegicus [5] = test: Anti-hypertensive activity in MCT-induced pulmonary hypertension Wistar rat model assessed as mean pulmonary artery pressure at 1.25 mg/kg, po administered for 3 weeks (reference value: 52.55 mmHg); type: functional; in short: as §1
[6] = Protein binding in human plasma at 1 uM after 4 hrs by LC/MS/MS analysis; type: ADME, cell-free; details: read-out: PPB (converted)
[7] = target: cGMP-dependent 3',5'-cyclic phosphodiesterase (Homo sapiens, UniProt O00408); test: Inhibition of PDE2A catalytic domain (580 to 919 residues) (unknown origin) expressed in Escherichia coli BL21 using 3H-cGMP as substrate after 15 mins by liquid scintillation counting
cGMP-dependent 3',5'-cyclic phosphodiesterase, sequence (O00408 whole entry, the tested form may be a part): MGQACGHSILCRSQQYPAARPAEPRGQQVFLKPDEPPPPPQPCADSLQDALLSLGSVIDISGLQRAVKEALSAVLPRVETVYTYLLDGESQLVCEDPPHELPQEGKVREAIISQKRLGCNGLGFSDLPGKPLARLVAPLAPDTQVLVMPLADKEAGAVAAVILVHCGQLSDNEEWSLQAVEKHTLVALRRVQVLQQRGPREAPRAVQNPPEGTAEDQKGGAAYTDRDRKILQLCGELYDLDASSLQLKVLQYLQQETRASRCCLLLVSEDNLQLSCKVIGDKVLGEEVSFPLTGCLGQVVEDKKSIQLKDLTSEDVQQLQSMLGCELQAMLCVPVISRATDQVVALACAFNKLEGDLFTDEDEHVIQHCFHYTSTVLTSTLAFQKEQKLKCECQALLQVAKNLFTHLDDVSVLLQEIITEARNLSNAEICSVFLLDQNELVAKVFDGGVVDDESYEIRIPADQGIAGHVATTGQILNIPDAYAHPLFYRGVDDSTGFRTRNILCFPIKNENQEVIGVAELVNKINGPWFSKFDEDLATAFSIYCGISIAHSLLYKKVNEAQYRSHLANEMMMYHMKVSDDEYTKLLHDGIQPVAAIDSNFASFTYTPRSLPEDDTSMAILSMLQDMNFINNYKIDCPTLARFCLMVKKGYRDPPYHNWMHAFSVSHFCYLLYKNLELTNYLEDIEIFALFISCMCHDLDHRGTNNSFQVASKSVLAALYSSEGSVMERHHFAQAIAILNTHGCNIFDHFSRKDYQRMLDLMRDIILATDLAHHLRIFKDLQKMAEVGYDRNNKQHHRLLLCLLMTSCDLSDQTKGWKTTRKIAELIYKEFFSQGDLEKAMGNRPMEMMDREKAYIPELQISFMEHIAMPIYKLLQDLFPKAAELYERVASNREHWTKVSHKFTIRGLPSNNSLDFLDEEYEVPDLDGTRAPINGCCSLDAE

Rattus norvegicus [8] = test: Anti-hypertensive activity in MCT-induced pulmonary hypertension Wistar rat model assessed as reduction in wall thickness percentage at 1.25 mg/kg, po administered for 3 weeks; type: functional, organism-based; in short: as §1
[9] = target: cAMP and cAMP-inhibited cGMP 3',5'-cyclic phosphodiesterase 10A (Homo sapiens, UniProt Q9Y233); test: Inhibition of PDE10A catalytic domain (449 to 770 residues) (unknown origin) expressed in Escherichia coli BL21 using 3H-cAMP as substrate after 15 mins by liquid scintillation counting
cAMP and cAMP-inhibited cGMP 3',5'-cyclic phosphodiesterase 10A, sequence (Q9Y233 whole entry, the tested form may be a part): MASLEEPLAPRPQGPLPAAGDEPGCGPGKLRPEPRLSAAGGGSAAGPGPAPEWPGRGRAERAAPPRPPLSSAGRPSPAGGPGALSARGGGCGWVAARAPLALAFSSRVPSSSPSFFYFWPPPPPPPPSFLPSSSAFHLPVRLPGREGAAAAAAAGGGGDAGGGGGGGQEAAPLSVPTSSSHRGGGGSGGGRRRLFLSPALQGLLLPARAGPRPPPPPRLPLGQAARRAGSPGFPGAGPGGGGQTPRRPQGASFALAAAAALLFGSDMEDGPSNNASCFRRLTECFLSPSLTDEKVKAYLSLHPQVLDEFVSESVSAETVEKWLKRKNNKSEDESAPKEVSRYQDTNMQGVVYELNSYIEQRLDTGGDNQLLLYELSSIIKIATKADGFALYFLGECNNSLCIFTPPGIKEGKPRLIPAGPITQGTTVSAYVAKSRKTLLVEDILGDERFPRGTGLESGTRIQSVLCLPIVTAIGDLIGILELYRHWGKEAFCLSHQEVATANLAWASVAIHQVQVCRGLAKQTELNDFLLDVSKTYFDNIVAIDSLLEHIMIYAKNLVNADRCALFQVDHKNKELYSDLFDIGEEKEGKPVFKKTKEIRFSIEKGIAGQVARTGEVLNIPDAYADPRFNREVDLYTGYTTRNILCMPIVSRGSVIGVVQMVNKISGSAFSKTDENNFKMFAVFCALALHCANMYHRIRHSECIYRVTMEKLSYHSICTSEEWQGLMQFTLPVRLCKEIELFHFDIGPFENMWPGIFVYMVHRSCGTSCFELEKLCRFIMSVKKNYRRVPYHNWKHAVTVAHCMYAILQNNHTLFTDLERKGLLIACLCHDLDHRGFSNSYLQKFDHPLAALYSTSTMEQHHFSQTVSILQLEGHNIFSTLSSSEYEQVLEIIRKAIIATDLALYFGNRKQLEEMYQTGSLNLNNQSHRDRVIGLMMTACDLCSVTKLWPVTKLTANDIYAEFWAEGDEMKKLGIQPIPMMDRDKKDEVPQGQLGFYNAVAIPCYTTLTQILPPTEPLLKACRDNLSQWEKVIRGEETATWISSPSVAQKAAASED

[10] = target: Cone cGMP-specific 3',5'-cyclic phosphodiesterase subunit alpha' (Homo sapiens, UniProt P51160); test: Inhibition of PDE6C catalytic domain (1 to 858 residues) (unknown origin) expressed in Escherichia coli BL21 using 3H-cGMP as substrate after 15 mins by liquid scintillation counting
Cytochrome P450 2B6 = target: T1, Cytochrome P450 2B6 (Homo sapiens, UniProt P20813); test: Inhibition of CYP2B6 in human liver microsomes in presence of NADPH; type: ADME
T1 sequence (P20813 whole entry): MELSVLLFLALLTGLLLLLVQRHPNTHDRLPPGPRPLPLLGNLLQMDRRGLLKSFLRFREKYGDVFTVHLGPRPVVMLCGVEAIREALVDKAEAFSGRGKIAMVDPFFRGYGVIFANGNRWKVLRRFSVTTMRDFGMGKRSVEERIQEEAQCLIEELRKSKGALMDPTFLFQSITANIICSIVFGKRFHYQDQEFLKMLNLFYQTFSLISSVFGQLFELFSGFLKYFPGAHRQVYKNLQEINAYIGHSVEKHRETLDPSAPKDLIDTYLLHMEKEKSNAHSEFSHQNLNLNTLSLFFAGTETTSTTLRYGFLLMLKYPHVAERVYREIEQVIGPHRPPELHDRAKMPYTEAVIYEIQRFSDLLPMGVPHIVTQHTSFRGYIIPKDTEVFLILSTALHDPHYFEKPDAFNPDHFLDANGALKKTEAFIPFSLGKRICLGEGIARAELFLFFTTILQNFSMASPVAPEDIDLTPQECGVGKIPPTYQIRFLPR

Mus musculus = test: Acute toxicity in KM mouse up to 1.5 g/kg, po administered as single dose measured after 14 days; type: organism-based; details: in vivo, 1500 mg/kg, 336 h
[11] = target: 3',5'-cyclic-AMP phosphodiesterase 4D (Homo sapiens, UniProt Q08499); test: Inhibition of PDE4D2 catalytic domain (86 to 413 residues) (unknown origin) expressed in Escherichia coli BL21 using 3H-cAMP as substrate after 15 mins by liquid scintillation counting
3',5'-cyclic-AMP phosphodiesterase 4D, sequence (Q08499 whole entry, the tested form may be a part): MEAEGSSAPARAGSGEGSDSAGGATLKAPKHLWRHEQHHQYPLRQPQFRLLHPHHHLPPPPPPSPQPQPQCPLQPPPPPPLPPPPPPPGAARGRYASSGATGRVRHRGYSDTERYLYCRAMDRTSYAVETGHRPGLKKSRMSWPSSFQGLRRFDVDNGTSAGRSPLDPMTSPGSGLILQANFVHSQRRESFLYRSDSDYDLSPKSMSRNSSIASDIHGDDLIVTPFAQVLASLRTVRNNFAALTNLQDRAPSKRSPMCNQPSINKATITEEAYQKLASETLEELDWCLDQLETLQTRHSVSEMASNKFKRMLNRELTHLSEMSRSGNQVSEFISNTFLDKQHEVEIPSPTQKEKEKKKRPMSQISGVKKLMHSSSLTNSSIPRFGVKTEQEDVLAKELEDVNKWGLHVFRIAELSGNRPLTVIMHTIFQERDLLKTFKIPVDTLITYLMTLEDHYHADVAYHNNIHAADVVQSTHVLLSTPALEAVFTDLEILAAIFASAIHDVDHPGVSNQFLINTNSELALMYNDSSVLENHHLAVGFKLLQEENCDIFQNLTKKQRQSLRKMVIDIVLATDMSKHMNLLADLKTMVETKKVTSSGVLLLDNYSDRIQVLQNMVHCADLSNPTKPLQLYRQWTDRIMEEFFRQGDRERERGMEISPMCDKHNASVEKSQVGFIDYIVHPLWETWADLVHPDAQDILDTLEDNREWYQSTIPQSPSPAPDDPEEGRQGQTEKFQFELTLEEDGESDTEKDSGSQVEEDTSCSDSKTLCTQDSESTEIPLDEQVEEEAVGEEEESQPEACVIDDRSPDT

[12] = Half life in rat liver microsomes at 0.5 uM; type: ADME, microsome
[13] = Metabolic stability in rat liver microsomes assessed as stability rate constant at 0.5 uM; type: ADME, microsome
Rattus norvegicus [14] = test: Anti-hypertensive activity in MCT-induced pulmonary hypertension Wistar rat model assessed as reduction in RVHI at 1.25 mg/kg, po administered for 3 weeks; type: functional, organism-based; in short: as §1
[15] = target: Voltage-gated inwardly rectifying potassium channel KCNH2 (Homo sapiens, UniProt Q12809); test: Inhibition of human ERG expressed in CHO cells by automated patch clamp assay; type: cell-based
Voltage-gated inwardly rectifying potassium channel KCNH2, sequence (Q12809 whole entry): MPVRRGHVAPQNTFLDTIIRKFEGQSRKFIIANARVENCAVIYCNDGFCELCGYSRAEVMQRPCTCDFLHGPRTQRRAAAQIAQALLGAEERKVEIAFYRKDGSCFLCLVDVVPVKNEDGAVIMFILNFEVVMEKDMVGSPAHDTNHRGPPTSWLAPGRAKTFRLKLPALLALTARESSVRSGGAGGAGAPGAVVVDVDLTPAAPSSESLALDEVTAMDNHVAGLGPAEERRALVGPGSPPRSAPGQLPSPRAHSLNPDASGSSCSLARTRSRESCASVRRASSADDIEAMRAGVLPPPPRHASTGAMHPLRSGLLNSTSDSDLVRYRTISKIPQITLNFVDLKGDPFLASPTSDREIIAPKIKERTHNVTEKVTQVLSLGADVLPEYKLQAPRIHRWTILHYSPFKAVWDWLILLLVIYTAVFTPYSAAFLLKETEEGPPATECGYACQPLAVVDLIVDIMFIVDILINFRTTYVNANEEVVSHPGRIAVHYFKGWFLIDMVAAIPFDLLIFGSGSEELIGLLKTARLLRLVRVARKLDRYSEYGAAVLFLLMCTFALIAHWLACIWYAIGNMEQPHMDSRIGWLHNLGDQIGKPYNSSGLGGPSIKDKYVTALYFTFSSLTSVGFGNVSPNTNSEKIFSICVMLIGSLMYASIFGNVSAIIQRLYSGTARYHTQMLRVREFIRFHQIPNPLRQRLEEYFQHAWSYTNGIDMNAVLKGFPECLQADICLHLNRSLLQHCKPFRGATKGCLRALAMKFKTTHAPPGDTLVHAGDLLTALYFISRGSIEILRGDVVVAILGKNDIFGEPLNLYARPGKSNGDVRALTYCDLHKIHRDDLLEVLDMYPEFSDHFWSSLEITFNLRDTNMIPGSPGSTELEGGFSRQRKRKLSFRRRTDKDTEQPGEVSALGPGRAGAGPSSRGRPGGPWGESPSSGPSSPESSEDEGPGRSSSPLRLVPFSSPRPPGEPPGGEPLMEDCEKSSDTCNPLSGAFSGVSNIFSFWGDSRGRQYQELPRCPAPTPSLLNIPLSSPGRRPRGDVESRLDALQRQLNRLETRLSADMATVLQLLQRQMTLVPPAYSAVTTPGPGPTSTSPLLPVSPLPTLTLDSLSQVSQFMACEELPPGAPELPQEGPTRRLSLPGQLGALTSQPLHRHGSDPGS

Cytochrome P450 3A4 = Cytochrome P450 3A4 (Homo sapiens, UniProt P08684); test: Inhibition of CYP3A4 in human liver microsomes in presence of NADPH; type: ADME
Cytochrome P450 3A4, sequence (P08684 whole entry): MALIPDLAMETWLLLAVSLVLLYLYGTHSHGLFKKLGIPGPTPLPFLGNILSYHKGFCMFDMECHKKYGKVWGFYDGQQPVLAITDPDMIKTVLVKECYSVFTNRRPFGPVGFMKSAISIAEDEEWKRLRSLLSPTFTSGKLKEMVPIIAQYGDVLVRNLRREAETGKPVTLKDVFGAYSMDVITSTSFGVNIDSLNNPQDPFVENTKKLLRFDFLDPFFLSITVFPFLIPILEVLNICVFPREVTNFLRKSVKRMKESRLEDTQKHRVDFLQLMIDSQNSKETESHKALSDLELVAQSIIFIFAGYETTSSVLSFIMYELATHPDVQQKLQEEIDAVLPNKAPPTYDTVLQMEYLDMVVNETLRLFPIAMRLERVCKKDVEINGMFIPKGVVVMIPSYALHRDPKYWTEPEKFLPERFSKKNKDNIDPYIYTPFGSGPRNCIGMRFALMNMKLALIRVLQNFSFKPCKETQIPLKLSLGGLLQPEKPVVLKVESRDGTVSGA

Cytochrome P450 1A2 = target: T2, Cytochrome P450 1A2 (Homo sapiens, UniProt P05177); test: Inhibition of CYP1A2 in human liver microsomes in presence of NADPH; type: ADME
T2 sequence (P05177 whole entry): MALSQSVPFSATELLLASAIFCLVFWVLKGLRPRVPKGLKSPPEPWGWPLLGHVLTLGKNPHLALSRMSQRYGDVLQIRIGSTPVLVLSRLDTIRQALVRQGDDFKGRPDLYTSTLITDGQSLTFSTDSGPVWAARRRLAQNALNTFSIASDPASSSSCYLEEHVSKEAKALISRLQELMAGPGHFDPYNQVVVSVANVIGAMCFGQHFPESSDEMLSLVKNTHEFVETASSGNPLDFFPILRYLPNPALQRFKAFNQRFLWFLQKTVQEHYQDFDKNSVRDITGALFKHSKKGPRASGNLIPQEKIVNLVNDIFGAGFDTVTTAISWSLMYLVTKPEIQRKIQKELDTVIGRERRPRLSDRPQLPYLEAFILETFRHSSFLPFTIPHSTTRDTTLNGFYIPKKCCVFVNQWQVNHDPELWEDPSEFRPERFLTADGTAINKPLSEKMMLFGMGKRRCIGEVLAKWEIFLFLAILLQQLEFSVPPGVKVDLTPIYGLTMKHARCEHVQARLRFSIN

[16] = Intrinsic clearance in rat liver microsomes at 0.5 uM; type: ADME, microsome
[17] = Apparent clearance in rat liver microsomes at 0.5 uM; type: ADME, microsome; details: read-out: CLH(app)
[18] = target: Dual 3',5'-cyclic-AMP and -GMP phosphodiesterase 11A (Homo sapiens, UniProt Q9HCR9); test: Inhibition of PDE11A catalytic domain (588 to 911 residues) (unknown origin) expressed in Escherichia coli BL21 using 3H-cAMP as substrate after 15 mins by liquid scintillation counting
Homo sapiens = species: Homo sapiens; test: Selectivity ratio of IC50 for PDE11A catalytic domain (588 to 911 residues) (unknown origin) to IC50 for human PDE5A1 catalytic domain (535 to 860 residues)
[19] = Hepatic extraction ratio in rat liver microsomes at 0.5 uM; type: ADME, microsome; details: read-out: ERH

SMILES: O=c1c2cc(F)cc(F)c2oc2c(Cc3ccc4c(c3)OCO4)[nH]c(-c3nccs3)c12
- pIC50 [1]: 8.79

SMILES: O=c1c2cc(Br)ccc2oc2c(Cc3ccc4c(c3)OCO4)[nH]c(-c3nccs3)c12
- pIC50 [1]: 8.42

SMILES: O=c1c2ccc(Cl)cc2oc2c(Cc3ccc4c(c3)OCO4)[nH]c(-c3nccs3)c12
- pIC50 [1]: 8.58

SMILES: O=c1c2c(O)cc(NCCN3CCOCC3)cc2oc2c(Cc3ccc4c(c3)OCO4)[nH]c(-c3nccs3)c12
- pIC50 [1]: 9.10

SMILES: O=c1c2cccc(Cl)c2oc2c(Cc3ccc4c(c3)OCO4)[nH]c(-c3nccs3)c12
- pIC50 [1]: 8.68

SMILES: CCCc1nn(C)c2c(=O)[nH]c(-c3cc(S(=O)(=O)N4CCN(C)CC4)ccc3OCC)nc12 [listing 1 of 2 here]
- Activity (Rattus norvegicus [2]): Active
- Activity (Rattus norvegicus [3]): Active

SMILES: COc1ccc2c(=O)c3c(-c4nccs4)[nH]c(Cc4ccc5c(c4)OCO5)c3oc2c1
- pIC50 [1]: 8.58

SMILES: O=c1c2c(O)cccc2oc2c(Cc3ccc4c(c3)OCO4)[nH]c(-c3nccs3)c12
- pIC50 [1]: 8.98

SMILES: CCCc1nn(C)c2c(=O)[nH]c(-c3cc(S(=O)(=O)N4CCN(C)CC4)ccc3OCC)nc12.O=C(O)CC(O)(CC(=O)O)C(=O)O [SILDENAFIL CITRATE]
- Activity (Rattus norvegicus [4]): 20.86 mmHg

SMILES: O=c1c2c(F)cc(Br)cc2oc2c(Cc3ccc4c(c3)OCO4)[nH]c(-c3nccs3)c12
- pIC50 [1]: 8.63

SMILES: O=c1c2ccc(F)cc2oc2c(Cc3ccc4c(c3)OCO4)[nH]c(-c3nccs3)c12
- pIC50 [1]: 8.62

SMILES: COCCNc1cc(O)c2c(=O)c3c(-c4nccs4)[nH]c(Cc4ccc5c(c4)OCO5)c3oc2c1
- pIC50 (Cytochrome P450 2C9): 6.87
- Activity (Rattus norvegicus [5]): 19.94 mmHg
- fraction unbound at 4 h, 1 µM [6]: 0.023
- pIC50 [7]: 6.97
- Activity (Rattus norvegicus [8]): Active
- pIC50 [9]: 7.34
- pIC50 [10]: 8.92
- pIC50 (Cytochrome P450 2B6): < 5.00
- Activity (Mus musculus): Non-Toxic
- pIC50 [11]: 7.37
- half-life at 0.5 µM [12]: 15.1 to 18.3 min
- K [13]: 0.0378 to 0.046
- Activity (Rattus norvegicus [14]): Active
- pIC50 [15]: < 4.52
- pIC50 (Cytochrome P450 3A4): < 5.00
- pIC50 (Cytochrome P450 1A2): < 5.00
- Intrinsic clearance (CLint) [16]: 0.0756 to 0.092 mL/min/mg
- CLint scaled at 0.5 µM [17]: 136 to 165 mL/min/kg
- pIC50 [18]: 7.41

SMILES: O=c1c2cc(Cl)cc(Br)c2oc2c(Cc3ccc4c(c3)OCO4)[nH]c(-c3nccs3)c12
- pIC50 [1]: 8.52

SMILES: CN1CC(=O)N2[C@H](c3ccc4c(c3)OCO4)c3[nH]c4ccccc4c3C[C@@H]2C1=O
- Ratio IC50 (Homo sapiens): 20

SMILES: COc1cccc2oc3c(Cc4ccc5c(c4)OCO5)[nH]c(-c4nccs4)c3c(=O)c12
- pIC50 [1]: 8.36

SMILES: CNc1cc(O)c2c(=O)c3c(-c4nccs4)[nH]c(Cc4ccc5c(c4)OCO5)c3oc2c1
- pIC50 [1]: 9.28

SMILES: COc1c(Cl)ccc2oc3c(Cc4ccc5c(c4)OCO5)[nH]c(-c4nccs4)c3c(=O)c12
- pIC50 [1]: 8.17

SMILES: CN1CCN(CCNc2cc(O)c3c(=O)c4c(-c5nccs5)[nH]c(Cc5ccc6c(c5)OCO6)c4oc3c2)CC1
- hepatic extraction ratio at 0.5 µM [19]: 0.9
- pIC50 [1]: 9.41
- half-life at 0.5 µM [12]: 5.26 min
- K [13]: 0.1317
- Intrinsic clearance (CLint) [16]: 0.2634 mL/min/mg
- CLint scaled at 0.5 µM [17]: 472 mL/min/kg

SMILES: O=c1c2ccc(Br)cc2oc2c(Cc3ccc4c(c3)OCO4)[nH]c(-c3nccs3)c12
- pIC50 [1]: 8.80

SMILES: O=c1c2c(F)cccc2oc2c(Cc3ccc4c(c3)OCO4)[nH]c(-c3nccs3)c12
- hepatic extraction ratio at 0.5 µM [19]: 0.83
- pIC50 [1]: 8.85
- half-life at 0.5 µM [12]: 9.52 min
- K [13]: 0.0728
- Intrinsic clearance (CLint) [16]: 0.1456 mL/min/mg
- CLint scaled at 0.5 µM [17]: 262 mL/min/kg

SMILES: O=c1c2cc(F)ccc2oc2c(Cc3ccc4c(c3)OCO4)[nH]c(-c3nccs3)c12
- pIC50 [1]: 8.39

SMILES: O=c1c2cc(Cl)ccc2oc2c(Cc3ccc4c(c3)OCO4)[nH]c(-c3nccs3)c12
- pIC50 [1]: 8.02

SMILES: CCCc1nn(C)c2c(=O)[nH]c(-c3cc(S(=O)(=O)N4CCN(C)CC4)ccc3OCC)nc12 [listing 2 of 2 here]
- half-life at 0.5 µM [12]: 5.37 min
- K [13]: 0.1291
- Intrinsic clearance (CLint) [16]: 0.2582 mL/min/mg
- CLint scaled at 0.5 µM [17]: 463 mL/min/kg
